Active and inactive are the calls of the source. The calls are words filed in the database; no cut-off is given here.
Legend:
Assay type in all cases: cell-based
[1] = target: Cystic fibrosis transmembrane conductance regulator (Homo sapiens, UniProt P13569); assay: (§1) Activity at human CFTR delta F508 mutant expressed in forskolin-stimulated FRT cells assessed as increase in iodine influx measured as decrease in YFP fluorescence after 18 to 24 hrs at 37 degC in presence of genistein; conditions: frt
Chain of Cystic fibrosis transmembrane conductance regulator (Homo sapiens, UniProt P13569) (P13569 as listed by the source): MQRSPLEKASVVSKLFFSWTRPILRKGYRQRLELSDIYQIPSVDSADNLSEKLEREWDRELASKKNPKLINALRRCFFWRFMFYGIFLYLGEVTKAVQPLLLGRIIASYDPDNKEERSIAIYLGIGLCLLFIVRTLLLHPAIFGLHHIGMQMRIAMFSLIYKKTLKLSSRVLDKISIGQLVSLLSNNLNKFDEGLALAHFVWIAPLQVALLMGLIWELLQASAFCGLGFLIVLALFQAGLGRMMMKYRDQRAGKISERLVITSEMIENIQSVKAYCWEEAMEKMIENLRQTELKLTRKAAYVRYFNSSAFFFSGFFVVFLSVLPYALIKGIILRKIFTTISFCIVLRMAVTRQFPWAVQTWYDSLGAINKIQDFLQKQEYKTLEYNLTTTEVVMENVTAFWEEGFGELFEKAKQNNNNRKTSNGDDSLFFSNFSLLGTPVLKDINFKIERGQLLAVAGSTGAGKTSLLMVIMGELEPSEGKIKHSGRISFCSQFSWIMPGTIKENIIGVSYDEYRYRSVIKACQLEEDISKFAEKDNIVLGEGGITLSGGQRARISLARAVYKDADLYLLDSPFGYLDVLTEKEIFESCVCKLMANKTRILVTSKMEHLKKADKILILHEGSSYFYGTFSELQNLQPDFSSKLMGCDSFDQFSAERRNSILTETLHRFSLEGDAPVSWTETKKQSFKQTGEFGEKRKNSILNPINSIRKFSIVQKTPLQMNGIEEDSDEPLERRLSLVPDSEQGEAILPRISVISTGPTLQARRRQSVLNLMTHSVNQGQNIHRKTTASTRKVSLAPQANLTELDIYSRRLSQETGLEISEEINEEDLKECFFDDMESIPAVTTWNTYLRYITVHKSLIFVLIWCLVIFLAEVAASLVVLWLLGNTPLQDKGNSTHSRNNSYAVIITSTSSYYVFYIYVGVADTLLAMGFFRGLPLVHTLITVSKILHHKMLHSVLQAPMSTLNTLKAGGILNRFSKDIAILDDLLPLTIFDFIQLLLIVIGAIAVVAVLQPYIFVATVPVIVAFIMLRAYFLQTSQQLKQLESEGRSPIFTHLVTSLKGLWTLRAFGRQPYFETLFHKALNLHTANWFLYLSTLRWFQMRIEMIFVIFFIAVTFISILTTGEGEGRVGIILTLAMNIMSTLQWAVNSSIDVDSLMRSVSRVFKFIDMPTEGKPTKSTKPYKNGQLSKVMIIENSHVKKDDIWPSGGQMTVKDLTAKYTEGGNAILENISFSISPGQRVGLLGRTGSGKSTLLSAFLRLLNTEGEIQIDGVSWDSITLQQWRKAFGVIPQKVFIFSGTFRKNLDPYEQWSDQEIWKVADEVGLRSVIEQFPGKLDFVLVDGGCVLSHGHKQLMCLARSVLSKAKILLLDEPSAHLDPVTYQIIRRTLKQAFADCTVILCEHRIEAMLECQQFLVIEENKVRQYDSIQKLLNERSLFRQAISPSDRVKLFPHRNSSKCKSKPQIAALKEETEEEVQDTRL
How it was run: (§2)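 Corrector plate-reader assay. FRT cells stably coexpressing human ΔF508-CFTR and YFP-H148Q/I152L, grown 24 h at 37 °C, then exposed to compound for 16−20 h (up to 25 μM, eight concentrations). Cells are washed, then given forskolin 20 μM plus genistein 50 μM in PBS for 20 min. I⁻ influx comes from the YFP quench recorded 2 s baseline plus 12 s after iodide addition, fitted by exponential regression. Controls are DMSO vehicle and a reference corrector. EC50/Vmax come from four-parameter logistic fits; triplicate.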

[2] = Potentiation of genistein-induced human CFTR delta F508 mutant gating activity expressed in forskolin-stimulated FRT cells assessed as increase in iodine influx measured as decrease in YFP fluorescence after 24 hrs at 27 degC
How it was run: (§3)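 Potentiator plate-reader assay. FRT cells coexpressing human ΔF508-CFTR and YFP-H148Q/I152L, grown 18−24 h at 37 °C, then rescued 18−24 h at 27 °C. Cells are washed, then given 10 min of forskolin 20 μM plus compound in PBS (eight concentrations, 0−50 μM final). I⁻ influx comes from the YFP quench after iodide addition (2 s baseline, 12 s), by exponential regression. Controls are DMSO and genistein. EC50/Vmax come from four-parameter logistic fits; triplicate.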

[3] = tested on: FRT; assay: Potentiation of genistein-induced human CFTR delta F508 mutant gating activity expressed in forskolin-stimulated FRT cells assessed as increase in iodine influx measured as decrease in YFP fluorescence after 24 hrs at 27 degC relative to control; how it was run: as §3
[4] = target: Cystic fibrosis transmembrane conductance regulator (Homo sapiens, UniProt P13569, F508DEL); assay: as §1; how it was run: as §2
Chain of Cystic fibrosis transmembrane conductance regulator (Homo sapiens, UniProt P13569, F508DEL) (P13569 as listed by the source): as above

[5] = tested on: FRT; assay: Potentiation of genistein-induced human CFTR delta F508 mutant gating activity expressed in forskolin-stimulated basolateral membrane permeabilized FRT cells assessed as increase in apical chloride current at 3 to 100 uM after 24 hrs at 27 degC by short-circuit assay
How it was run: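 Short-circuit current. ΔF508-CFTR FRT cells are cultured 7−9 days on permeable inserts and temperature-rescued 18−24 h at 27 °C. Apical Cl⁻ current is recorded in basolateral-permeabilized monolayers under an apical-to-basolateral Cl⁻ gradient. Forskolin 20 μM is added, then test compound, with CFTRinh-172 10 μM at the end.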

[6] = tested on: Cystic fibrosis transmembrane conductance regulator (Homo sapiens), P13569 [F508del]; assay: Activity at human CFTR delta F508 mutant expressed in forskolin-stimulated basolateral membrane permeabilized FRT cells assessed as increase in apical chloride current at 10 uM after 18 to 24 hrs at 37 degC by short-circuit assay in presence of genistein
Chain of Cystic fibrosis transmembrane conductance regulator (Homo sapiens), P13569 [F508del] (P13569 as listed by the source): as above
How it was run: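 Short-circuit current. ΔF508-CFTR FRT cells are cultured 7−9 days on permeable inserts, then given compound for 18−24 h at 37 °C. Apical Cl⁻ current is recorded after basolateral permeabilization under an apical-to-basolateral Cl⁻ gradient. Forskolin 20 μM and genistein 50 μM are added, followed by CFTRinh-172 10 μM.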

[7] = Homo sapiens, FRT, 24 h, read-out: EC50

| EC50 [1] | EC50 ([2]; frt) | EC50 [2, 7] [µM] | EC50 [4] [µM] | Activity [6] | SMILES | Vmax [3] [µM/s] | Activity [5] |
| --- | --- | --- | --- | --- | --- | --- | --- |
| Not Active | Not Active | – | – | – | Cc1cc(C)c2cc(C#N)c(N3CCN(C(=O)c4ccncc4)CC3)nc2c1 | – | – |
| – | – | 11.5 | 3.7 | – | COc1cccc(OC)c1C(=O)NCCNc1nc2cc(C)cc(C)c2cc1C#N | 119 | – |
| – | – | 16 | 3 | – | Cc1cc(C)c2cc(C#N)c(NCCCNC(=O)c3cccnc3)nc2c1 | 115 | – |
| – | – | 3.4 | 2.7 | – | COc1ccc(C(=O)NCCNc2nc3cc(C)cc(C)c3cc2C#N)nc1 | 70 | – |
| Not Active | – | 7.4 | – | – | Cc1cc(C)c2cc(C#N)c(N3CCN(C(=O)c4ccccn4)CC3)nc2c1 | 102 | – |
| – | Not Active | – | 6.7 | – | Cc1cc(C)c2cc(C#N)c(NCCNC(=O)c3cnccn3)nc2c1 | – | – |
| – | – | 4.6 | 4.6 | – | COc1cccc(C(=O)NCCCNc2nc3cc(C)cc(C)c3cc2C#N)c1 | 147 | – |
| – | – | 5.9 | 2.2 | Active | COc1cccc(C(=O)NCCNc2nc3cc(C)cc(C)c3cc2C#N)c1 | 216 | Active |
| – | – | 13.2 | 8.2 | – | Cc1cc(C)c2cc(C#N)c(NCCCNC(=O)c3ccncc3)nc2c1 | 53 | – |
| Not Active | Not Active | – | – | – | Cc1cc(C)c2cc(C#N)c(N3CCN(C(=O)c4cccnc4)CC3)nc2c1 | – | – |

Second part, the molecule before the results:

| SMILES | EC50 [1] | EC50 ([2]; frt) | EC50 [2, 7] [µM] | EC50 [4] [µM] | Activity [6] | Vmax [3] [µM/s] | Activity [5] |
| --- | --- | --- | --- | --- | --- | --- | --- |
| COc1ccccc1C(=O)N1CCN(c2nc3cc(C)cc(C)c3cc2C#N)CC1 | Not Active | – | 1 | – | – | 129 | – |
| Cc1cc(C)c2cc(C#N)c(NCCCNC(=O)c3ccccn3)nc2c1 | Not Active | – | 6.1 | – | – | 233 | – |
| COc1ccc(C(=O)NCCNc2nc3cc(C)cc(C)c3cc2C#N)cc1OC | – | – | 48 | 1.5 | – | 216 | – |
| Cc1cc(C)c2cc(C#N)c(NCCNC(=O)c3ccncc3)nc2c1 | – | – | 10 | 7.3 | – | 220 | – |
| COc1ccccc1C(=O)NCCCNc1nc2cc(C)cc(C)c2cc1C#N | Not Active | – | 27.6 | – | – | 254 | – |
| Cc1cc(C)c2cc(C#N)c(NCCNC(=O)c3cccnc3)nc2c1 | – | – | 13.2 | 2.7 | – | 242 | – |
| COc1ccccc1C(=O)NCCNc1nc2cc(C)cc(C)c2cc1C#N | – | – | 2.3 | 11 | – | 154 | – |
| COc1cccc(C(=O)N2CCN(c3nc4cc(C)cc(C)c4cc3C#N)CC2)c1 | Not Active | – | 1.2 | – | – | 200 | – |
| COc1ccc(C(=O)N2CCN(c3nc4cc(C)cc(C)c4cc3C#N)CC2)cc1 | Not Active | – | 1.3 | – | – | 281 | – |
| COc1ccc(C(=O)NCCNc2nc3cc(C)cc(C)c3cc2C#N)c(OC)c1 | – | – | 55 | 4.2 | – | 426 | – |
| COc1ccc(C(=O)NCCNc2nc3cc(C)cc(C)c3cc2C#N)cc1 | – | – | 4.1 | 3 | Active | 181 | Active |
| Cc1cc(C)c2cc(C#N)c(NCCNC(=O)c3ccccn3)nc2c1 | Not Active | – | 1.2 | – | – | 80 | – |
| COc1ccc(C(=O)NCCCNc2nc3cc(C)cc(C)c3cc2C#N)cc1 | – | – | 5 | 4.3 | – | 231 | – |
| Cc1cc(C)c2cc(C#N)c(NCCNC(=O)c3ccccc3)nc2c1 | Not Active | – | 10 | – | – | 210 | – |

From ChEMBL document CHEMBL2016518, “Structure-activity relationships of cyanoquinolines with corrector-potentiator activity in ΔF508 cystic fibrosis transmembrane conductance regulator protein” (J Med Chem, 2012)
